# CHT block = human CHT choline transport inhibition; Q9GZV3; CHT-expressing cells, membrane potential dye, choline response; stronger effect = lower value; B-score at 10 µM; 0.86% of 310,000 active;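 active = B-score over 3 SD under the library average, and starting fluorescence ratio not unusually high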;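 note: choline stimulus applied at its EC90 after an EC20 pre-addition; B-score computed on integrated fluorescence ratio after choline addition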
# Target sequence (Q9GZV3 whole entry, looked up): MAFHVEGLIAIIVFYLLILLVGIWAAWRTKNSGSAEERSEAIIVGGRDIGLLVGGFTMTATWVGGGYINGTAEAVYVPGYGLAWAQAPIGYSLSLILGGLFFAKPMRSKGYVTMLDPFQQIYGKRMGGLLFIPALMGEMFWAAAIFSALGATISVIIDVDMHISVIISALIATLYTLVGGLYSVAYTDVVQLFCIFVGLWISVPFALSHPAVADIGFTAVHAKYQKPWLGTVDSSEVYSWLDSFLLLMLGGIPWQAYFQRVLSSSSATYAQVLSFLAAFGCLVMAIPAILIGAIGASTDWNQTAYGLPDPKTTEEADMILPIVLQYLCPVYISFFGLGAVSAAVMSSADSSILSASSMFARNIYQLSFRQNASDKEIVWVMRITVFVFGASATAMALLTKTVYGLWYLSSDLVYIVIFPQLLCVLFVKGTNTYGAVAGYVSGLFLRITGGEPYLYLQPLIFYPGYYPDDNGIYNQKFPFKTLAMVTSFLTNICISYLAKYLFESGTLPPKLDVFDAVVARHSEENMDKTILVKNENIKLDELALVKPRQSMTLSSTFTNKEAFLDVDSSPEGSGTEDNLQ
# KCC2 mod = KCC2 (human) Cl- transport modulation. KCC2 cells, thallium flux FluoZin-2 fluorescence. B-score of Tl+ flux slope (higher = more flux/activation; lower = inhibition) at 10 µM. 2.2% of 190,000 active;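 active = thallium flux slope and its plate-corrected score both differing from the plate sample mean at a set confidence after two filtering rounds, in either direction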;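 note: slope of fluorescence scaled to starting intensity during 10 to 20 s after thallium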
# CHT allo act = human CHT allosteric activation | Q9GZV3 | CHT-expressing cells, membrane potential dye, choline EC20; stronger effect = higher value; LV-AA mutant CHT in HEK293 cells | B-score at 10 µM | 0.49% of 310,000 active | AID 488977;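 active = initial fluorescence not abnormally high and integrated response B-score, plate-corrected, over 3 SD above library mean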
# Rad51 HR inh = Rad51 (human) homologous recombination inhibition; AID 1385; hRad51 DNA strand exchange, fluorescence dequenching; Q06609; inhibition, % at 10 µM; 0.085% of 200,000 active;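 active = inhibition above 40% at the single screening dose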
#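 System: human Rad51 nucleoprotein filaments preassembled on unlabelled ssDNA. Reagent: labelled 47-mer dsDNA for strand exchange. Schedule: 30-min compound preincubation and 15-min exchange, both room temperature. Measured by: FRET fluorescence dequenching, excitation 485 nm, emission 520 nm. Read-out: Fluorescence-based percent inhibition, control- and blank-normalised. Benchmarks: plate controls and plate blanks.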
# CHT activ conf = human CHT activation, confirmatory screen | shares compounds with CHT allo act | CHT-expressing cells, membrane potential dye fluorescence (FDSS); % of choline EC20–EC90 response window; HEK293 expressing CHT LV-AA mutant; choline added at its EC20 | activation, % at 10 µM | 91% of 2,500 active | AID 504833;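 active = primary screen active, with duplicate mean activation above negative control mean plus 3 SD, cut at about 11% in these data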
# HEK293 MP dye = activity in parental HEK293 cells lacking CHT. shares compounds with CHT allo act. membrane potential dye fluorescence (FDSS); measured after EC20 choline addition. ratio readout change at 10 µM, hits read low. 62% of 2,500 active;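 active = duplicate-averaged ratio beyond 3 SD from buffer wells, up or down, though filed actives are nearly all decreases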
# Numbers stand for hits; . = inactive; / = no result given. An excerpt weighted towards active compounds, which were near 2.6% of everything screened.
SMILES,CHT block,KCC2 mod,CHT allo act,Rad51 HR inh,CHT activ conf,HEK293 MP dye
COc1ccc(C(=O)C(CCCCC(CN(C)C)C(=O)c2ccc(OC)cc2)CN(C)C)cc1 (stereo unspecified),.,.,.,/,15,-27
CCOc1cc(N2CCOCC2)c(OCC)cc1NC(=O)Cc1ccccc1OC,.,/,.,.,/,/
COc1ccc2c(c1)[nH]c1c(=O)n(CCCN3CCOCC3)cnc12,.,.,.,.,/,/
O=C(NCCNC(=O)c1ccc(Br)o1)c1cccnc1,.,/,.,/,/,/
Cc1ccc(C(=O)c2cc([N+](=O)[O-])ccc2N2CCCCC2)cc1,.,.,.,.,31,.
Nc1n[nH]c(S(=O)(=O)CCCc2ccccc2)n1,.,.,.,.,/,/
Cc1cc(=O)n2c3ccccc3n(CC(O)CN3CCCCC3)c2c1C#N (stereo unspecified),.,/,7.3,.,27,-44
Cc1cc(C)n2nc(C(=O)Nc3cccnc3)nc2n1,.,.,8.7,.,47,-48
O=S(=O)(Nc1cc(Cl)ccc1N1CCCCC1)c1cccs1,.,/,.,.,/,/
CC(C)OC(=O)c1ccc(COC(=O)c2cccc(-c3nnc(-c4ccccc4)o3)c2)cc1,.,.,.,.,/,/
CCOC(=O)Cc1ccc(NC(=O)c2cccc([N+](=O)[O-])c2)cc1,.,.,.,.,/,/
CCOC(=O)c1sc2ncnc(N3CCN(C)CC3)c2c1C,.,.,.,.,30,-41
COc1cc2c(cc1OC)C(c1ccc(Cl)cc1)=NCC2,.,.,.,.,62.5,-78.9
Cn1c(=O)c2cc(S(=O)(=O)NCCC(=O)N3CC=C(c4ccccc4)CC3)ccc2n(C)c1=O,.,.,.,.,/,/
C[C@H](CCC(=O)O)[C@H]1CC[C@H]2[C@@H]3[C@H](O)C[C@@H]4C[C@H](O)CC[C@]4(C)[C@H]3CC[C@]12C,.,/,.,/,/,/
CCOCCCNC(=S)Nc1ccc2nc(N3CCCC3)cc(C)c2c1,.,.,.,.,32,-52
COc1ccc(-n2c(-c3ccc(Cl)cc3)c[n+]3c2CCc2ccccc2-3)cc1,.,.,8.2,.,86,-29
c1cncc(-c2nc(N3CCOCC3)c3ccccc3n2)c1,.,.,8.1,.,53,-49
C/C(=N/NC(=O)c1cccs1)c1ccc(NC(=O)COc2ccc(Cl)cc2)cc1,.,.,.,.,/,/
O=C(Cc1cnc2ncnn2c1)N1CCc2c([nH]c3ccccc23)C1c1ccccn1 (stereo unspecified),.,.,.,.,/,/
COc1ccccc1CN1C[C@@H]2C[C@@H](C3=Cc4cc(Cl)ccc4OC3)N3CCC[C@@]23C1=O,.,.,.,.,/,/
Cc1nc(N(C)Cc2ccccc2)c2c(C)c(C)sc2n1,.,/,.,/,26,.
CC1CN(C(=O)Nc2ccc(Br)cc2Cl)CC(C)O1 (stereo unspecified),.,.,.,.,/,/
O=C(c1ccc(CNS(=O)(=O)c2cccc(Cl)c2)cc1)N1CCCCC1,.,/,.,/,/,/
COc1ccc(-n2nc(C(=O)NCC(=O)NCCCN3CC(C)CC(C)C3)c3ccccc3c2=O)cc1Cl (stereo unspecified),.,/,7.7,/,43,-47
SMILES,CHT block,KCC2 mod,CHT allo act,Rad51 HR inh,CHT activ conf,HEK293 MP dye
c1ccc(-c2csc(Nc3cccnc3)n2)nc1,.,.,.,.,50,-55
Cc1ccc(/C=N/NC(=O)c2n[nH]c3c2CCCC3)cc1,.,.,.,.,/,/
CCC(C)NC(=O)CSc1c2c(nc3ccccc13)CCCC2 (stereo unspecified),.,.,.,.,/,/
O=C(NNC(=O)c1cccc(O)c1)Nc1ccc([N+](=O)[O-])cc1,.,.,.,/,/,/
CCCCN(C)CCNS(=O)(=O)c1ccc2c(c1)n(C)c(=O)c(=O)n2C,.,.,17,.,76,-84
O=C(NCc1ccc2c(c1)OCO2)c1cc([N+](=O)[O-])ccc1N1CCCCC1,.,.,9.2,.,51,.
CN(C)CCNS(=O)(=O)c1ccc2c3c(cccc13)C(=O)N2,.,/,6.5,/,74,-86
COc1cc(C(=O)NC(=S)Nc2ccc3c(c2)OCO3)cc(OC)c1OC,.,.,.,.,/,/
CN1CCN(/N=C/c2nc(-c3ccccc3)n3ccccc23)CC1,.,.,.,.,27,.
CCOC(=O)N1CCN(c2ncnc3scc(-c4ccccc4)c23)CC1,.,/,9.7,/,15,.
